Source: ChEMBL document CHEMBL2331121, “Design, synthesis, and pharmacological characterization of N- and O-substituted 5,6,7,8-tetrahydro-4H-isoxazolo[4,5-d]azepin-3-ol analogues: novel 5-HT(2A)/5-HT(2C) receptor agonists with pro-cognitive properties” (J Med Chem, 2013)
Calls of active or inactive are those of the source. The calls are words filed in the database; no cut-off is given here.

Assays:
[1] = biological target: T1, 5-hydroxytryptamine receptor 2C (Homo sapiens, UniProt P28335); assay: Displacement of [3H]mesulergine from human 5HT2C receptor expressed in tsA201 cell membranes after 1 hr by scintillation counting analysis
T1 sequence (P28335 whole entry): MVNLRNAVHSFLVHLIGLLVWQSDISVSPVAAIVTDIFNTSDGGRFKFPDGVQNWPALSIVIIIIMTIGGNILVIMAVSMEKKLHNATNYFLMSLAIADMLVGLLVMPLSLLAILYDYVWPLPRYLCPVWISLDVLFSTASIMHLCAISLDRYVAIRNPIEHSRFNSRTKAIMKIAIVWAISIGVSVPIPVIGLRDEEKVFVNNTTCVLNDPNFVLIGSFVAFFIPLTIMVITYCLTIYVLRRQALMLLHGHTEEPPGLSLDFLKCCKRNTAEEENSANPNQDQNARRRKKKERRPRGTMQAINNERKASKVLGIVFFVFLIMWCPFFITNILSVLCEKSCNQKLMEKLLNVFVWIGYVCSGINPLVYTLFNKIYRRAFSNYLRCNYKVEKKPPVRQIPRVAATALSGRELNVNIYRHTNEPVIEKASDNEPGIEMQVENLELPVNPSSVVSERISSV

[2] = biological target: T2, 5-hydroxytryptamine receptor 2A (Homo sapiens, UniProt P28223); assay: biochemical; format: cell-based, tsA201
T2 sequence (P28223 whole entry): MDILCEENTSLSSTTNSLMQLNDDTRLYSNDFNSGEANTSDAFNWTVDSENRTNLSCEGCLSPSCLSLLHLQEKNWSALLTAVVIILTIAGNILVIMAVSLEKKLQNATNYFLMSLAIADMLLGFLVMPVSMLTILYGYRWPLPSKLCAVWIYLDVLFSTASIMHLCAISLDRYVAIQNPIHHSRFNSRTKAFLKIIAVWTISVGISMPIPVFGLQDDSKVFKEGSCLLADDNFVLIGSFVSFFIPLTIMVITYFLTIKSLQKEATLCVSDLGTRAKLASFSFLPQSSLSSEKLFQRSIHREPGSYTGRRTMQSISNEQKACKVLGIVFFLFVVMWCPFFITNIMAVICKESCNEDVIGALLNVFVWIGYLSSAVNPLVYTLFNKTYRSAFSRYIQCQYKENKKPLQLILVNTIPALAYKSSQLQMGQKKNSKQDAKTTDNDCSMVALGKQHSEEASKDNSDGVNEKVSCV

[3] = biological target: T2, 5-hydroxytryptamine receptor 2A; assay: Agonist activity at human 5HT2A receptor expressed in HEK293 cells assessed as induction of intracellular calcium release up to 1000 uM measured up to 90 secs by fluorescence assay; format: functional, cell-based
Method in brief: (§1)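 Stable polyclonal 5-HT2A or 5-HT2C HEK293 cells seeded on poly-D-lysine plates (6 × 10⁴ cells/well). Next day loaded with Fluo-4/AM for 1 h at 37 °C in HBSS/20 mM HEPES/1 mM CaCl₂/1 mM MgCl₂/2.5 mM probenecid, pH 7.4. Fluorescence (485 ex/525 em) recorded before and up to 90 s after agonist. Response relative to 5-HT on the same plate. Duplicate, at least three times.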

[4] = biological target: T3, 5-hydroxytryptamine receptor 2C (Homo sapiens) (UniProt P28335); assay: Agonist activity at human 5HT2C receptor expressed in HEK293 cells assessed as induction of intracellular calcium release up to 1000 uM measured up to 90 secs by fluorescence assay; format: functional, cell-based; method in brief: as §1
T3 sequence (whole entry): T1 sequence (P28335 whole entry)

[5] = biological target: T1, 5-hydroxytryptamine receptor 2C; assay: Agonist activity at human 5HT2C receptor expressed in HEK293 cells assessed as accumulation of IP1 incubated for 1 hr at 37 degC followed by 15 mins at RT by TR-FRET assay; format: functional, cell-based
[6] = biological target: T3, 5-hydroxytryptamine receptor 2C (Homo sapiens); assay: Ratio of EC50 for human 5HT2C receptor by calcium fiux-based fluorescence assay to […] accumulation-based TR-FRET assay; format: functional
[7] = biological target: T2, 5-hydroxytryptamine receptor 2A; assay: Ratio of EC50 for human 5HT2A receptor by calcium fiux-based fluorescence assay to EC50 for 5HT2A by IP1 accumulation-based TR-FRET assay; format: functional
[8] = biological target: T3, 5-hydroxytryptamine receptor 2C (Homo sapiens); assay: Agonist activity at human 5HT2C receptor expressed in HEK293 cells assessed as accumulation of IP1 incubated for 1 hr at 37 degC followed by 15 mins at RT by TR-FRET assay relative to 5HT; format: functional, cell-based
Method in brief: (§2)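 Polyclonal HEK293 lines stably expressing human 5-HT2A (variant 1) or 5-HT2C (INI isoform), detached and suspended at 1 × 10⁷ cells/mL in HBSS with 20 mM HEPES, 1 mM CaCl₂, 1 mM MgCl₂, pH 7.4. Ligands in buffer with 40 mM LiCl. Incubated 1 h at 37 °C, then 15 min RT. IP1 read by HTRF 665/615 ratio. Triplicate, at least four times.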

[9] = biological target: T3, 5-hydroxytryptamine receptor 2C (Homo sapiens); assay: Agonist activity at human 5HT2C receptor expressed in HEK293 cells assessed as induction of intracellular calcium release by fluorescence assay relative to 5HT; format: functional, cell-based; method in brief: as §1
[10] = biological target: T2, 5-hydroxytryptamine receptor 2A; assay: Agonist activity at human 5HT2A receptor expressed in HEK293 cells assessed as induction of intracellular calcium release by fluorescence assay relative to 5HT; format: functional, cell-based; method in brief: as §1
[11] = biological target: T2, 5-hydroxytryptamine receptor 2A; assay: Agonist activity at human 5HT2A receptor expressed in HEK293 cells assessed as accumulation of IP1 incubated for 1 hr at 37 degC followed by 15 mins at RT by TR-FRET assay relative to 5HT; format: functional, cell-based; method in brief: as §2
[12] = biological target: T1, 5-hydroxytryptamine receptor 2C; assay: Agonist activity at human 5HT2C receptor expressed in HEK293 cells assessed as induction of intracellular calcium release measured for 90 secs by fluorescence assay; format: functional, cell-based; details: read-out: EC50
[13] = biological target: T2, 5-hydroxytryptamine receptor 2A; assay: Agonist activity at human 5HT2A receptor expressed in HEK293 cells assessed as accumulation of IP1 incubated for 1 hr at 37 degC followed by 15 mins at RT by TR-FRET assay; format: functional, cell-based
[14] = biological target: T2, 5-hydroxytryptamine receptor 2A; assay: Agonist activity at human 5HT2A receptor expressed in HEK293 cells assessed as induction of intracellular calcium release measured for 90 secs by fluorescence assay; format: functional, cell-based
[15] = biological target: T4, 5-hydroxytryptamine receptor 2C (Rattus norvegicus) (UniProt P08909); assay: Displacement of [125I]-N-(p-I-Bn)-THAZ from 5HT2C receptor in rat cerebellum membrane after 1 hr by scintillation counting analysis; format: cell membranes
T4 sequence (whole entry): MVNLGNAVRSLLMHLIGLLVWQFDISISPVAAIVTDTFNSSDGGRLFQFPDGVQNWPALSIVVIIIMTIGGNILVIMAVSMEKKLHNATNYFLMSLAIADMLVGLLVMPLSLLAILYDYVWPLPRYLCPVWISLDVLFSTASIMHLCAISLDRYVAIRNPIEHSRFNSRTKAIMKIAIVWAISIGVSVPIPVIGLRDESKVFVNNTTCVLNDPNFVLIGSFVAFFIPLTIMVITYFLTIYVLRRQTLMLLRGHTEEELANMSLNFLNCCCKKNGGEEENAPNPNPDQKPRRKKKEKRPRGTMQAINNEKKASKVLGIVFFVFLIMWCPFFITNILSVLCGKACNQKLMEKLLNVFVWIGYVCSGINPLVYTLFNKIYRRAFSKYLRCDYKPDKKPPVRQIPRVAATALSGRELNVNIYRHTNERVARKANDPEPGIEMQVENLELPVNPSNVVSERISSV

[16] = biological target: T4, 5-hydroxytryptamine receptor 2C (Rattus norvegicus); assay: Displacement of [125I]-N-(p-I-Bn)-THAZ from 5HT2C receptor in rat hippocampal membrane after 1 hr by scintillation counting analysis; format: cell membranes; details: Hippocampus
[17] = biological target: T4, 5-hydroxytryptamine receptor 2C (Rattus norvegicus); assay: (§3) Displacement of [125I]-N-(p-I-Bn)-THAZ from 5HT2C receptor in rat cerebral cortex membrane after 1 hr by scintillation counting analysis; format: cell membranes
[18] = biological target: T5, 5-hydroxytryptamine receptor 2C (Rattus norvegicus, UniProt P08909); assay: as §3; format: cell membranes
T5 sequence (P08909 whole entry): T4 sequence (whole entry)

[19] = biological target: T4, 5-hydroxytryptamine receptor 2C (Rattus norvegicus); assay: Displacement of [125I]-N-(p-I-Bn)-THAZ from 5HT2C receptor in rat midbrain membrane after 1 hr by scintillation counting analysis; format: cell membranes
[20] = biological target: T3, 5-hydroxytryptamine receptor 2C (Homo sapiens); assay: Agonist activity at human 5HT2C receptor expressed in HEK293 cells assessed as induction of intracellular calcium release at 100 to 1000 uM by fluorescence assay; format: functional, cell-based
Method in brief: (§4)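 Stable polyclonal h5-HT2A or h5-HT2C HEK293 cells plated on poly-D-lysine wells, loaded next day with Fluo-4/AM for 1 h at 37 °C. Buffer was HBSS with 20 mM HEPES, 1 mM CaCl₂, 1 mM MgCl₂, 2.5 mM probenecid, pH 7.4. Fluorescence read at 485/525 nm before and up to 90 s after agonist addition. Responses normalised to 5-HT on the same plate. Duplicate, 4−10 experiments.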

[21] = biological target: T2, 5-hydroxytryptamine receptor 2A; assay: Agonist activity at human 5HT2A receptor expressed in HEK293 cells assessed as induction of intracellular calcium release at 1 mM measured for 90 secs by fluorescence assay; format: functional, cell-based; method in brief: as §4
[22] = biological target: T2, 5-hydroxytryptamine receptor 2A; assay: Antagonist activity at human 5HT2A receptor expressed in HEK293 cells assessed as inhibition of 5HT-induced intracellular calcium release at 1 mM measured for 90 secs by fluorescence assay; format: functional, cell-based
Method in brief: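 Fluo-4/Ca²⁺ read-out in stable h5-HT2A or h5-HT2C HEK293 cells (HBSS/HEPES/probenecid buffer, pH 7.4). Antagonist was added after the dye-loading wash, then cells were challenged with an EC₇₅−EC₈₅ concentration of 5-HT. Emission at 525 nm was monitored up to 90 s after agonist addition. Duplicate, repeated in independent experiments.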

[23] = biological target: T2, 5-hydroxytryptamine receptor 2A; assay: Agonist activity at human 5HT2A receptor expressed in HEK293 cells assessed as induction of intracellular calcium release at 100 to 1000 uM by fluorescence assay; format: functional, cell-based; method in brief: as §4
[24] = biological target: T2, 5-hydroxytryptamine receptor 2A; format: functional, cell-based, HEK293
[25] = biological target: T1, 5-hydroxytryptamine receptor 2C; assay: Antagonist activity at human 5HT2C receptor expressed in HEK293 cells assessed as inhibition of 5HT-induced intracellular calcium release measured for 90 secs by fluorescence assay; format: functional, cell-based

CCn1oc2c(c1=O)CCNCC2 was tested, and the Ki [1] was 300 µM, the Ki ([2]; read-out: Ki) was 300 µM and the Activity [3] was “Active”. For the same compound, the Activity [4] was “Active”.

For c1ccc(COc2noc3c2CCNCC3)cc1, the EC50 [5] was 0.23 µM, the Ratio EC50 [6] was 2 and the Ratio EC50 [7] was 2. For the same compound, the Emax [8] was 105%, the Emax [9] was 84% and the Ki [1] was 1.2 µM. For the same compound, the Emax [10] was 59%, the Emax [11] was 77% and the Ki ([2]; read-out: Ki) was 3.3 µM. For the same compound, the EC50 [12] was 0.1 µM, the EC50 [13] was 1.3 µM and the EC50 ([14]; read-out: EC50) was 0.24 µM.

O=c1c2c(on1Cc1ccc(I)cc1)CCNCC2 was tested, and the Activity [15] was “inactive”, the Activity [16] was “inactive” and the Ki [1] was 0.31 µM. The Activity [17] was “Dose-dependent effect”, the Ki [18] was 0.0102 µM and the Activity [19] was “inactive”.

With CCCn1oc2c(c1=O)CCNCC2 the Ki [1] was 100 µM, the Ki ([2]; read-out: Ki) was 100 µM and the Activity [3] was “Active”. The Activity [4] was “Active”.

In the case of COc1noc2c1CCN(C)CC2, the Ki [1] is reported as > 300 µM, the Activity [20] is reported as “Active” and the Ki ([2]; read-out: Ki) is reported as > 300 µM. The Ki ([2]; read-out: pKi (converted)) was > 316 µM, the Activity [21] was “inactive” and the Activity [22] was “inactive”. For the same compound, the EC50 ([14]; hek293, read-out: EC50) was > 1000 µM and the EC50 ([14]; read-out: pEC50 (converted)) was > 1000 µM.

c1ccc(COc2noc3c2CNCC3)cc1 was tested, and the Activity [20] was “Active” and the Activity [23] was “Active”.

Compound CN1CC2c3ccccc3Oc3ccc(Cl)cc3C2C1 (racemic) [ASENAPINE] has a Ki ([24]; read-out: Ki) of 0.00091 µM and a Ki [25] of 0.0025 µM.

OC(c1ccccc1)C1CCN(CCc2ccccc2)CC1 (configuration not stated) [GLEMANSERIN] gave a Ki ([24]; read-out: pKi (converted)) of 0.00245 µM and a Ki [25] of 10 µM.

COc1noc2c1CNCC2 was tested, and the Activity [3] was “Active” and the Activity [4] was “Active”.

Cn1oc2c(c1=O)CCNCC2 was tested, and the Ki [1] was > 300 µM, the Activity [20] was “Active” and the Ki ([2]; read-out: Ki) was > 300 µM. The Ki ([2]; read-out: pKi (converted)) was > 316 µM and the Activity [23] was “Active”.
